Measured values gathered from unrelated publications.
Compare with care: the assays were run in different laboratories.
EGFR G719C: Epidermal growth factor receptor (EGFR, Homo sapiens, UniProt P00533, G719C)
EGFR L858R: Epidermal growth factor receptor (EGFR, Homo sapiens, UniProt P00533, L858R)
EGFR T790M: Epidermal growth factor receptor (EGFR, Homo sapiens, UniProt P00533, T790M)
EGFR: Epidermal growth factor receptor (EGFR, Homo sapiens, UniProt P00533)
EGFR L858R/T790M: Epidermal growth factor receptor (EGFR, Homo sapiens, UniProt P00533, L858R/T790M)
EGFR G719S: Epidermal growth factor receptor (EGFR, Homo sapiens, UniProt P00533, G719S)
EGFR del752-759: Epidermal growth factor receptor (EGFR, Homo sapiens, UniProt P00533, del752-759)
EGFR L861Q: Epidermal growth factor receptor (EGFR, Homo sapiens, UniProt P00533, L861Q)
EGFR A750P/del747-749: Epidermal growth factor receptor (EGFR, Homo sapiens, UniProt P00533, A750P/del747-749)
EGFR del747-750/T751S: Epidermal growth factor receptor (EGFR, Homo sapiens, UniProt P00533, del747-750/T751S)
EGFR del746-750: Epidermal growth factor receptor (EGFR, Homo sapiens, UniProt P00533, del746-750)

Cc1nc(N2CC[C@@H](O)C2)ncc1-c1cc(C(F)(F)F)cc2[nH]ncc12
remaining binding (EGFR G719C; cell-free assay; competition with immobilised ligand; 1 µM): 100%

N#Cc1ccccc1CSc1nnc2c(n1)[nH]c1ccccc12
remaining binding (EGFR L858R; binding; competition with immobilised ligand; 10 µM): 100%

CN1CCN(c2ccc(Nc3nccc(-c4ccccc4)n3)cc2C(F)(F)F)CC1
remaining binding (EGFR L858R; binding; 10 µM): 84%

CCOC(=O)c1cc2cc(-c3cc(C(=O)NCc4ccc(C(=O)O)cc4)nn3C)ccc2[nH]1
remaining binding (EGFR T790M; cell-free assay; competition with immobilised ligand; 0.1 µM): 89%

CCN(CC)Cc1cc(Nc2ccnc3cc(Cl)ccc23)ccc1O
remaining binding (EGFR; cell-free assay; competition with immobilised ligand; 10 µM): 91%

O=C(c1ccc(Nc2ncc(Cl)c(-c3ccc(Cl)s3)n2)cc1)N1CCC(N2CCCC2)CC1
remaining binding (Epidermal growth factor receptor (EGFR, Homo sapiens, UniProt P00533, del747-752/P753S); binding; competition with immobilised ligand; 1 µM): 82%

CN(C)c1nccc(-c2cnn3ncccc23)n1
remaining binding (EGFR L858R/T790M; binding; 1 µM): 100%

CC(C)(C)c1ccc(-c2nc(CBr)nn2-c2cccc(O)c2)cc1
remaining binding (EGFR L858R; cell-free assay; competition with immobilised ligand; 10 µM): 78%

CCN1CCN(Cc2ccc(C(=O)Nc3ccc(C)c(Oc4ccc5c(c4)CC(=O)N5)c3)cc2C(F)(F)F)CC1
remaining binding (EGFR G719S; binding; competition with immobilised ligand; 1 µM): 80%

CC(=O)N1CCC(c2ccc(C(=O)NC(=N)N)cc2C(F)(F)F)CC1
remaining binding (EGFR del752-759; cell-free assay; competition with immobilised ligand; 1 µM): 90%

c1cnn2ncc(-c3ccnc(N4CCC45COC5)n3)c2c1
remaining binding (EGFR L861Q; binding; 1 µM): 96%

CCOCCn1cc(C(=O)Nc2ccc(-n3nc(-c4cccnc4)cc3C(F)(F)F)cn2)ccc1=O
remaining binding (EGFR A750P/del747-749; cell-free assay; competition with immobilised ligand; 1 µM): 96%

COc1cnc(Nc2cccc(S(N)(=O)=O)c2)nc1N1CCN(c2ccccc2)CC1
remaining binding (EGFR L858R; binding; competition with immobilised ligand; 1 µM): 89%

O=C(NCCCN1CCOCC1)c1ccc(Nc2nccc(-c3cc4ccccc4s3)n2)cc1
remaining binding (EGFR G719S; binding; competition with immobilised ligand; 1 µM): 100%

O=C(Nc1cccnn1)N1CC(C/C=C/c2cncc(Oc3ccc(C(F)(F)F)cn3)n2)C1
remaining binding (EGFR del747-750/T751S; cell-free assay; competition with immobilised ligand; 1 µM): 100%

CC1CCCN1c1nccc(-c2cnn3ncccc23)n1 (stereo not drawn)
remaining binding (EGFR del752-759; binding; 1 µM): 100%

c1cncc(-c2cccc(Nc3nccc(NC4CCCCC4)n3)c2)c1
remaining binding (EGFR A750P/del747-749; binding; competition with immobilised ligand; 10 µM): 36%

CNC(=O)[C@@H]1CC[C@@H](n2c(-c3ccc4cnccc4c3)nc3ccc(C(=O)NCc4cccc(C(N)=O)c4)cc32)C1
remaining binding (EGFR; binding; competition with immobilised ligand; 1 µM): 100%

O=C(NCC1CCOCC1)c1n[nH]cc1NC(=O)c1c(F)cccc1F
remaining binding (EGFR; binding; competition with immobilised ligand; 1 µM): 99%

O=C(c1ccc(Nc2nccc(-c3cc4ccccc4s3)n2)cc1)N1CCC(N2CCCC2)CC1
remaining binding (EGFR del746-750; binding; competition with immobilised ligand; 1 µM): 100%

N[C@H]1CCN(c2nccc(-c3cnn4ncccc34)n2)C1
remaining binding (EGFR G719S; binding; 1 µM): 93%

COc1ncc2cc3ccccc3nc2c1C#N
remaining binding (EGFR T790M; cell-free assay; competition with immobilised ligand; 5 µM): 100%

FC(F)(F)Oc1cccc(-c2cnc3ccc(-c4ccncc4)nn23)c1
remaining binding (EGFR; cell-free assay; competition with immobilised ligand; 5 µM): 79%

COc1cnc(Nc2cccc(S(N)(=O)=O)c2)nc1N1CCN(c2ccccc2)C(=O)C1
remaining binding (EGFR T790M; binding; competition with immobilised ligand; 1 µM): 92%

COc1ccnn2ncc(-c3ccnc(N(C)C)n3)c12
remaining binding (EGFR G719C; binding; 1 µM): 92%

O=C(c1ccc(Nc2ncc(Cl)c(-c3cc4ccccc4s3)n2)cc1)N1CCC(N2CCCC2)CC1
remaining binding (EGFR del747-750/T751S; binding; competition with immobilised ligand; 1 µM): 89%

CN1CCN(c2ccc(Nc3nccc(-c4cccc([N+](=O)[O-])c4)n3)cc2C(F)(F)F)CC1
remaining binding (EGFR L858R; binding; 10 µM): 72%

O=C(NCCCN1CCOCC1)c1ccc(Nc2ncc(Cl)c(-c3ccc(Cl)s3)n2)cc1
remaining binding (EGFR L861Q; binding; competition with immobilised ligand; 1 µM): 100%

Nc1ncc2c(n1)-c1c([nH]c3ccc(C#CC4CC4)cc13)CCCC2
remaining binding (EGFR L858R/T790M; binding; competition with immobilised ligand; 1 µM): 87%

NS(=O)(=O)c1cc(NC(=O)Cc2ccccc2)ccc1Oc1cccc(Cl)c1
remaining binding (EGFR G719S; cell-free assay; competition with immobilised ligand; 1 µM): 74%

CN(C)c1nccc(-c2cnc3ncccn23)n1
remaining binding (EGFR T790M; binding; 1 µM): 58%

CN(C)c1ncnc(-c2ccc3nc(Nc4cc(CN5CCN(C(=O)CC(F)(F)F)CC5)ccn4)[nH]c3c2)c1Cl
remaining binding (EGFR L858R/T790M; cell-free assay; competition with immobilised ligand; 1 µM): 82%

O=C(Nc1c[nH]nc1C(=O)NC1CCNCC1)c1cc(F)cc(F)c1
remaining binding (EGFR L861Q; binding; competition with immobilised ligand; 1 µM): 100%

Cc1cnc(Nc2ccc(C(=O)N3CCC(N4CCCC4)CC3)cc2)nc1-c1cc2ccccc2s1
remaining binding (EGFR L858R/T790M; binding; competition with immobilised ligand; 1 µM): 59%

COc1cccc(CNC(=O)c2nc3scc(COCc4ccc(C(=O)O)cc4)c3c(=O)[nH]2)c1
remaining binding (EGFR L858R; cell-free assay; competition with immobilised ligand; 1 µM): 88.3%

C[C@H]1CCN(c2nccc(-c3cnn4ncccc34)n2)C1
remaining binding (EGFR del746-750; binding; 1 µM): 71%
